≈ marks a conversion by molar mass, not a printed value. Calls of active or inactive are those of the source. The rule behind the calls is not given here.
Columns and labels:
[1] = target: T1, Lysosomal alpha-glucosidase (Homo sapiens, UniProt P10253); assay: Ratio of Kd for wild type recombinant NT-495 labelled GAA to IC50 for wild type recombinant GAA (unknown origin
[2] = target: T1, Lysosomal alpha-glucosidase; assay: Increase in GAA activity in human wild type skin fibroblasts incubated for 5 days by fluorescence assay relative to vehicle-treated control
Method in brief: (§1)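 Fibroblasts seeded at 5,000 cells/well and treated 5 days, with media and compound renewed on day 3. Assayed directly or after PBS wash and 18 h or 40 h in compound-free medium. Cells were incubated 2 h at 37 °C in pH 4.0 citrate/phosphate buffer with 3 mM 4-MUG and acarbose, then stopped at pH 10. Background subtracted, normalized to vehicle (100%); triplicate, mean ±SD.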

Caco-2 [3] = assay: Efflux ratio from basolateral to apical side to apical to basolateral side of human Caco2 cells; type: ADME, cell-based
[4] = target: T1, Lysosomal alpha-glucosidase; assay: Increase in translocation of GAA to lysosome in human F3248 cells at 1 uM after 5 days by confocal laser-scanning microscopic analysis; type: cell-based
Method in brief: (§2)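 Wild-type primary dermal fibroblasts or Pompe patient fibroblasts (F3248, F0833, F2845; low passage) treated with compound for 5 or 6 days. Fixed in 3% paraformaldehyde, permeabilized with 0.1% Triton X-100, blocked, stained with mouse anti-GAA (Alexa-488) and goat anti-cathepsin D (Alexa-555), DAPI counterstain. Confocal images taken at fixed laser settings; percentage of cells with lysosomal GAA co-localization scored.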

[5] = target: T1, Lysosomal alpha-glucosidase; assay: Increase in translocation of GAA to lysosome in human F0833 cells at 1 uM after 5 days by confocal laser-scanning microscopic analysis; type: cell-based; method in brief: as §2
[6] = target: T1, Lysosomal alpha-glucosidase; assay: Increase in GAA activity in human F2845 cells incubated for 5 days by fluorescence assay relative to vehicle-treated control; type: cell-based; method in brief: as §1
Caco-2 [7] = assay: Permeability from basolateral to apical side of human Caco2 cells
Caco-2 [8] = assay: Permeability from apical to basolateral side of human Caco2 cells
Liver = assay: Half life in mouse liver microsomes
[9] = Aqueous solubility in PBS buffer
[10] = target: T1, Lysosomal alpha-glucosidase; assay: Increase in GAA activity in human F2845 cells incubated for 5 days followed by 18 to 40 hrs wash out by fluorescence assay relative to vehicle-treated control; type: cell-based; method in brief: as §1
[11] = target: T1, Lysosomal alpha-glucosidase; assay: Increase in GAA activity in human wild type skin fibroblasts incubated for 5 days followed by 18 to 40 hrs wash out by fluorescence assay relative to vehicle-treated control; method in brief: as §1
[12] = target: T1, Lysosomal alpha-glucosidase; assay: Increase in translocation of GAA to lysosome in human F2845 cells at 1 uM after 5 days by confocal laser-scanning microscopic analysis; type: cell-based; method in brief: as §2
[13] = target: T1, Lysosomal alpha-glucosidase; assay: Increase in translocation of GAA to lysosome in human F3248 cells at 5 uM after 5 days by confocal laser-scanning microscopic analysis; type: cell-based; method in brief: as §2
[14] = target: T1, Lysosomal alpha-glucosidase; assay: Increase in translocation of GAA to lysosome in human F0833 cells at 5 uM after 5 days by confocal laser-scanning microscopic analysis; type: cell-based; method in brief: as §2
[15] = target: T1, Lysosomal alpha-glucosidase; assay: Increase in translocation of GAA to lysosome in human F2845 cells at 5 uM after 5 days by confocal laser-scanning microscopic analysis; type: cell-based; method in brief: as §2
[16] = Cytotoxicity in human F2845 cells at 5 uM after 6 days by confocal laser-scanning microscopic analysis; type: cell-based; conditions: f2845, 144 h
Method in brief: (§3)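 Primary wild-type dermal fibroblasts and patient-derived Pompe fibroblasts (passage 7) grown on chamber slides and exposed to compound for 5 or 6 days. Viability judged from the cultures examined by immunostaining and confocal microscopy.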

[17] = target: T1, Lysosomal alpha-glucosidase; assay: Increase in translocation of GAA to lysosomes in human wild type skin fibroblasts at 5 uM after 6 days by confocal laser-scanning microscopic analysis; method in brief: as §2
[18] = target: T1, Lysosomal alpha-glucosidase; assay: Increase in translocation of GAA to lysosomes in human wild type fibroblasts at 15 uM after 6 days confocal laser-scanning microscopic analysis; method in brief: as §2
[19] = target: T1, Lysosomal alpha-glucosidase; assay: Binding affinity at wild type recombinant GAA assessed as rise in melting temperature of protein using SYPRO Orange dye by fluorescence assay
Method in brief: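 Thermal shift of recombinant wild-type GAA (1 μM) with SYPRO Orange (5×) in 50 mM citrate buffer pH 5.0 with 100 mM KCl, 10 mM NaCl, 1 mM MgCl2. Six-point compound series, 0.82–200 μM final, 2% DMSO, DMSO controls. Heated 20 to 95 °C at 4.8 °C/s; fluorescence ex 498/em 580 nm; Tm calculated from the melt curve.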

[20] = target: T1, Lysosomal alpha-glucosidase; assay: Inhibition of wild type recombinant GAA preincubated for 5 mins measured after 45 mins using red-shifted dye by fluorescence assay; conditions: read-out: IC50
[21] = target: T1, Lysosomal alpha-glucosidase; assay: Inhibition of wild type recombinant GAA preincubated for 5 mins measured after 45 mins using blue-shifted dye by fluorescence assay; conditions: read-out: IC50
[22] = target: T1, Lysosomal alpha-glucosidase; assay: Binding affinity at wild type recombinant GAA assessed as thermostabilization of protein at 50 uM incubated at 66 degC for 60 mins
Method in brief: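 GAA incubated at 66 °C for 60 min with compound at 50 μM, compared with room-temperature incubation. Residual enzymatic activity read out and expressed as the ratio of heated to room-temperature activity; DMSO controls run in duplicate.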

[23] = Cytotoxicity in human F2845 cells assessed as cell viability at 1 to 5 uM after 5 days confocal laser-scanning microscopic analysis; type: cell-based; conditions: f2845, 120 h; method in brief: as §3
[24] = Cytotoxicity in human wild type skin fibroblasts assessed as cell viability at 1 to 5 uM after 5 days by confocal laser-scanning microscopic analysis; conditions: skin fibroblast, 120 h; method in brief: as §3
[25] = target: T1, Lysosomal alpha-glucosidase; assay: Increase in translocation of GAA to lysosomes in human F2845 cells at 1 to 5 uM after 5 days by confocal laser-scanning microscopic analysis; type: cell-based; method in brief: as §2
[26] = target: T1, Lysosomal alpha-glucosidase; assay: Increase in translocation of GAA to lysosomes in human wild type skin fibroblasts at 1 to 5 uM after 5 days by confocal laser-scanning microscopic analysis; method in brief: as §2
[27] = Cytotoxicity in human F2845 cells at 10 to 20 uM after 6 days by confocal laser-scanning microscopic analysis; type: cell-based; conditions: f2845, 144 h; method in brief: as §3
[28] = Cytotoxicity in human wild type skin fibroblasts at 10 to 20 uM after 6 days by confocal laser-scanning microscopic analysis; conditions: skin fibroblast, 144 h; method in brief: as §3
[29] = target: T1, Lysosomal alpha-glucosidase; assay: Inhibition of human recombinant GAA assessed as hydrolysis of bovine liver glycogen by Amplex red oxidase assay
Method in brief: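 Recombinant human GAA hydrolysing bovine liver glycogen as the native substrate. Released glucose was detected with an Amplex Red glucose oxidase coupled reaction, read as fluorescence on a plate reader.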

[30] = target: T2, Lysosomal acid glucosylceramidase (Homo sapiens) (UniProt P04062); assay: Inhibition of glucocerebrosidase
T2 sequence (whole entry): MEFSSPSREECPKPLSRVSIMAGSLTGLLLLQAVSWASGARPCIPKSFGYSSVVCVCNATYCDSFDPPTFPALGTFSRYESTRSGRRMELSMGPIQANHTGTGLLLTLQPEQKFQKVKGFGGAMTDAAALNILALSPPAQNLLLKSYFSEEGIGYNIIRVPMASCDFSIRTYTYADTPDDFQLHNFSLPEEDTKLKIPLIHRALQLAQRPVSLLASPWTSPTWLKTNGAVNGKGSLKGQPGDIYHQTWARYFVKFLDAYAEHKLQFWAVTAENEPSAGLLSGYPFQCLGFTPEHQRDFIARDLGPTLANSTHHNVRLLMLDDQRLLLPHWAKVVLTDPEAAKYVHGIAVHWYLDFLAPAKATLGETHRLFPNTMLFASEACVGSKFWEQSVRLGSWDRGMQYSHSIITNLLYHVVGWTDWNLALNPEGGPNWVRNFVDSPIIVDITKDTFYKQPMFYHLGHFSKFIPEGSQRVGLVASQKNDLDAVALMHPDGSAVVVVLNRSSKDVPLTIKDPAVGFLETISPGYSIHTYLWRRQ

[31] = Inhibition of alpha-galactosidase

| SMILES | Ratio [1] | Activity [2] | Ratio (Caco-2 [3]) | Activity [6] | Papp (Caco-2 [7]) [×10⁻⁶ cm/s] | Papp (Caco-2 [8]) [×10⁻⁶ cm/s] | t1/2 (Liver) [h] | solubility [9] [µM] | Activity [10] | Activity [11] | Activity [19] | IC50 [20] [nM] | IC50 [21] [nM] | Activity [22] | other results |
| --- | --- | --- | --- | --- | --- | --- | --- | --- | --- | --- | --- | --- | --- | --- | --- |
| CC(=O)c1ccc(N2CCN(S(=O)(=O)c3cc4c(cc3Cl)NC(=O)C4)CC2)cc1 | 20 | Active | 0.57 | Active | 30.9 | 54.3 | > 1 | 20.8 (≈ 9.03 µg/mL) | Active | Active | Active | 1630 | 1630 | Active | Activity [4]: inactive; Activity [5]: inactive; Activity [12]: inactive; Activity [13]: Active; Activity [14]: Active; Activity [15]: Active; Activity [16]: Toxic; Activity [17]: 30%; Activity [18]: 40% |
| CC(=O)c1ccc(N2CCN(S(=O)(=O)c3ccc4c(c3)CC(=O)N4)CC2)cc1 | 20 | Active | 1.9 | Active | 27.1 | 14.6 | > 1 | 7.9 (≈ 3.16 µg/mL) | Active | Active | Active | 940 | 750 | Active | Activity [23]: Non-toxic; Activity [24]: Non-toxic; Activity [25]: inactive; Activity [26]: inactive; Activity [27]: Toxic; Activity [28]: Toxic; INH [29]: 330 nM; inhibition [30]: Active; inhibition [31]: Active |
